Where no end group is shown, it is not given here.
Biological target: ACE1 (Homo sapiens, UniProt P12821)
Assay: In vitro ACE1 inhibition assay
Type: biochemical
Summary of the method: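 Commercial WST colorimetric kit, run per the manufacturer's instructions. Test peptides were diluted in PBS to 0.01–100 µM and mixed with substrate buffer and enzyme working solution, then incubated 1 h at 37 °C. Indicator working solution was added for 5 min at room temperature, and absorbance was read at 450 nm. Blanks with and without enzyme were included. Assays were run in triplicate, and IC50 was obtained by nonlinear regression of inhibition against concentration.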

Sequence of ACE1 (P12821 30-1306): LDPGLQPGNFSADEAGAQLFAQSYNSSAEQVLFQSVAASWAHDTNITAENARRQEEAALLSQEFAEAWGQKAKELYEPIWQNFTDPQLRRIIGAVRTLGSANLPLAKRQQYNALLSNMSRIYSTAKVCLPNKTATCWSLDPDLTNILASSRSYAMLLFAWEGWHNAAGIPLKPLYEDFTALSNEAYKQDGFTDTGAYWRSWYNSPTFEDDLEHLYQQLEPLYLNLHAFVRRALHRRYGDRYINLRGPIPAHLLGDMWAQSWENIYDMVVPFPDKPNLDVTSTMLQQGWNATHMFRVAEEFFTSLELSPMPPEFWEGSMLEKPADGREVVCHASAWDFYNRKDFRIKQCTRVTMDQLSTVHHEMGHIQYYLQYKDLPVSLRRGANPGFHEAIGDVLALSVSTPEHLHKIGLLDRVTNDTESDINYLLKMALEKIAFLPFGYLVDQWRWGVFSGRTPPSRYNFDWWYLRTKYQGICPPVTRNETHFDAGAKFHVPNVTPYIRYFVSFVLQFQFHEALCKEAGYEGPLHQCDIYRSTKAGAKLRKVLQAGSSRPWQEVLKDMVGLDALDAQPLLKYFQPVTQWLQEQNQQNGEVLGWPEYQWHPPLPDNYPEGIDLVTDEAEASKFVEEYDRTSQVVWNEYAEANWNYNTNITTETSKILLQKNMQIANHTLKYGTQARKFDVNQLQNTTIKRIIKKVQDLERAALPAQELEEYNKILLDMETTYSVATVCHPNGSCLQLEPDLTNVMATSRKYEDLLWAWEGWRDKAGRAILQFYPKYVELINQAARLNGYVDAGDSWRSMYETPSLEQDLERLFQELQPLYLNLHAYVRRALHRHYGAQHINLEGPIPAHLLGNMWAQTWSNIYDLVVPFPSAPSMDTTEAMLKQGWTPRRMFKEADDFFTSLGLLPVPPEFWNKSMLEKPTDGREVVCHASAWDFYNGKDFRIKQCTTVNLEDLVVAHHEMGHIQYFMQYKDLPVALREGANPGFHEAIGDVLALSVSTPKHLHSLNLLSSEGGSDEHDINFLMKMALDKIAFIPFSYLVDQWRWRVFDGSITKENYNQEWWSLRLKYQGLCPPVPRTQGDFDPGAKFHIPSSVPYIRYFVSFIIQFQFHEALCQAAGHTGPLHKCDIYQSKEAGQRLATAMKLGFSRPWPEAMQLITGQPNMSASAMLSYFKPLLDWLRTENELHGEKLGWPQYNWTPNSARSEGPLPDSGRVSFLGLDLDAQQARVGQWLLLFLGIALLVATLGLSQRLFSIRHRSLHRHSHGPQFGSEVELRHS

Compound | IC50
CC(C)C[C@H](NC(=O)[C@H](Cc1ccccc1)NC(=O)[C@H](CCCCN)NC(=O)[C@H](Cc1ccccc1)NC(=O)[C@H](CC(N)=O)NC(=O)[C@@H](NC(=O)[C@@H]1CCCN1)C(C)C)C(=O)N[C@@H](CO)C(=O)N[C@@H](Cc1cnc[nH]1)C(=O)O [Hp-F, Hemopressin-F] | 6.22 ± 0.44 µM
CC(C)C[C@H](NC(=O)[C@H](CC(C)C)NC(=O)[C@H](CCCCN)NC(=O)[C@H](Cc1ccccc1)NC(=O)[C@H](CC(N)=O)NC(=O)[C@@H](NC(=O)[C@@H]1CCCN1)C(C)C)C(=O)N[C@@H](CO)C(=O)N[C@@H](Cc1c[nH]cn1)C(=O)O [Hp-L, Hemopressin-L] | 3.86 ± 0.87 µM
RVDPVNFKFLSH [RVD-Hp-F, RVD-Hemopressin-F] | 12.4 ± 2.92 µM
RVDPVNFKLLSH [RVD-Hp-L, RVD-Hemopressin-L] | 2.52 ± 0.11 µM
VDPVNFKFLSH [VD-Hp-F, VD-Hemopressin-F] | 10.8 ± 0.79 µM
VDPVNFKLLSH [VD-Hp-L, VD-Hemopressin-L] | 4.54 ± 0.83 µM

Source: PMC11579378 (Scientific Reports, 2024)
